Reference: ChEMBL document CHEMBL1140080, “Adamantyl-substituted retinoid-derived molecules that interact with the orphan nuclear receptor small heterodimer partner: effects of replacing the 1-adamantyl or hydroxyl group on inhibition of cancer cell growth, induction of cancer cell apoptosis, and inhibition of SRC homology 2 …” (J Med Chem, 2008)

How the values were obtained:
[1] = Induction of apoptosis in human HL60R cells at 1.0 uM after 24 hrs by acridine orange staining; format: functional
Method in brief: (§1)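 KG-1, HL-60R (24 h) or MDA-MB-231 (96 h) cells in 5% FBS medium attached overnight, then were treated with analogue in Me2SO or vehicle (final 0.1% Me2SO). Apoptotic cells were scored by acridine orange staining on at least three replicates. Tested concentrations were 0.1–5.0 μM, plus 25 μM for KG-1.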

[2] = Growth inhibition of HMVE cells after 72 hrs by alamar blue method; format: cell-based; settings: Homo sapiens
[3] = Growth inhibition of HMVE cells at 0.5 uM after 72 hrs by alamar blue method; format: cell-based; settings: human; for inhibition at 72 h, 0.5 µM: HMVE cells, read-out: GI
MDA-MB-231 [4] = test: Induction of apoptosis in human MDA-MB-231 cells at 1.0 uM after 96 hrs by acridine orange staining; format: functional; method in brief: as §1
MDA-MB-231 [5] = test: Induction of apoptosis in human MDA-MB-231 cells at 2.0 uM after 96 hrs by acridine orange staining; format: functional; method in brief: as §1
[6] = Induction of apoptosis in human HL60R cells at 0.1 uM after 24 hrs by acridine orange staining; format: functional; method in brief: as §1
[7] = target: T1, Tyrosine-protein phosphatase non-receptor type 11 (Homo sapiens, UniProt Q06124); test: Inhibition of SHP2 overexpressed in human KG1 cells; format: cell-based, KG-1
T1 sequence (Q06124 whole entry): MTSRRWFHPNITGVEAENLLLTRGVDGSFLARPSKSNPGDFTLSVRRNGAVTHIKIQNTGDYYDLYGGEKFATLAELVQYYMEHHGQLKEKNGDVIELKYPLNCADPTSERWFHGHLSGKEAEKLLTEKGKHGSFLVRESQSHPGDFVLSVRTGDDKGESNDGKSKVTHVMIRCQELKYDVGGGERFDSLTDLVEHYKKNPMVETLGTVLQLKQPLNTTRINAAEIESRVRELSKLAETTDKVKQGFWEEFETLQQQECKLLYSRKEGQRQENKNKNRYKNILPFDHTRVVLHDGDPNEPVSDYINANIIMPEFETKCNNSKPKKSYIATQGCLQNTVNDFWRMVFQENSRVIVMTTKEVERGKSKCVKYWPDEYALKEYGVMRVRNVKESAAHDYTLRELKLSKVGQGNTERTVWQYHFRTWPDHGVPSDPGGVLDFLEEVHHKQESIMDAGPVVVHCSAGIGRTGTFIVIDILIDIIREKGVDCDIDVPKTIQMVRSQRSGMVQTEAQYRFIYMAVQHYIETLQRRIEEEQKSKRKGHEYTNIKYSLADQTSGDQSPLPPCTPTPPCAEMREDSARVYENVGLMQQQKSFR
Method in brief: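 Shp-2 PTP activity was measured as hydrolysis of the fluorogenic substrate 6,8-difluoro-4-methylumbelliferyl phosphate in the presence of analogue in Me2SO or Me2SO alone (final concentration 5%).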

KG-1 [8] = test: Induction of apoptosis in human KG1 cells at 5.0 uM […] by acridine orange staining; format: functional
KG-1 [9] = test: Induction of apoptosis in human KG1 cells at 1.0 uM […] by acridine orange staining; format: functional
DU-145 [10] = test: Antiproliferative activity against human DU145 cells at 5 uM after 72 hrs by MTT assay; format: functional; settings: DU-145, 72 h
Method in brief: (§2)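 Cells attached for 24 h, then exposed 72 h to analogue in Me2SO or Me2SO alone (final Me2SO 0.1%), with media and compound renewed after 48 h. Viable cells were measured by MTS tetrazolium reduction in three replicates. Top concentration tested per compound was 2.5, 5, 10, 20 or 100 μM.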

MDA-MB-231 [11] = test: Antiproliferative activity against human MDA-MB-231 cells after 72 hrs by MTT assay; format: functional, cell-based; settings: MDA-MB-231, 72 h; method in brief: as §2
DU-145 [12] = test: Antiproliferative activity against human DU145 cells after 72 hrs by MTT assay; format: functional, cell-based; settings: DU-145, 72 h; method in brief: as §2
[13] = Antiproliferative activity against human KG1 AML cells at 5 uM after 48 hrs by MTT assay; format: functional; settings: in the assay text read “by hemocytometer cell counting” for “by MTT assay”
Method in brief: (§3)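 KG-1 cells in 5% FBS medium attached overnight, then treated 48 h with analogue in Me2SO or Me2SO alone (final 0.1%). Cells were harvested and counted by hemocytometer in triplicate wells. Highest concentration evaluated was 5 μM.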

[14] = Antiproliferative activity against human H292 cells after 72 hrs by MTT assay; format: functional, cell-based; settings: NCI-H292, 72 h; method in brief: as §2
[15] = Antiproliferative activity against human H292 cells at 5 uM after 72 hrs by MTT assay; format: functional; settings: NCI-H292, 72 h; method in brief: as §2
[16] = Antiproliferative activity against human KG1 AML cells after 48 hrs by MTT assay; format: functional, cell-based; settings: in the assay text read “by hemocytometer cell counting” for “by MTT assay”; method in brief: as §3
MDA-MB-231 [17] = test: Antiproliferative activity against human MDA-MB-231 cells at 5 uM after 72 hrs by MTT assay; format: functional; settings: MDA-MB-231, 72 h; method in brief: as §2

| SMILES | Activity [1] | IC50 [2] | inhibition at 72 h, 0.5 µM [3] | Activity (MDA-MB-231 [4]) | Activity [6] | other results |
| --- | --- | --- | --- | --- | --- | --- |
| CC(c1cc(-c2ccc3cc(C(=O)O)ccc3c2)ccc1O)C12CC3CC(CC(C3)C1)C2 (stereo not given) | 0% | > 500 nM | 30% |  |  |  |
| Cc1c(-c2ccc(O)c(C34CC5CC(CC(C5)C3)C4)c2)ccc2cc(C(=O)O)ccc12 | 70% | 340 nM | 65% | 28% | 29% | Activity (MDA-MB-231 [5]): 43% |
| O=C(O)c1ccc2cc(-c3ccc(O)c([C@@H]4CC[C@@H]5CCCC[C@H]5C4)c3)ccc2c1 | 0% | > 500 nM | 0% |  |  |  |
| O=C(O)c1ccc2cc(-c3cc(C45CC6CC(CC(C6)C4)C5)ccc3O)ccc2c1 |  |  |  | 0% |  |  |
| COc1ccc(C23CC4CC(CC(C4)C2)C3)cc1-c1ccc2cc(C(=O)O)ccc2c1 | 0% |  |  |  |  |  |
| COc1cc(-c2ccc3cc(C(=O)O)ccc3c2C)ccc1O | 7% |  |  | 5% | -4% | Activity (MDA-MB-231 [5]): 7% |
| Cc1cc(C)c(-c2cc(-c3ccc4cc(C(=O)O)ccc4c3C)ccc2O)c(C)c1 | 0% | > 500 nM | 17% |  | 0% |  |
| CC1(C)CCC(C)(C)c2cc(-c3ccc4cc(C(=O)O)ccc4c3)c(CO)cc21 |  |  |  | 0% |  |  |
| CC(C)=CCC/C(C)=C\Cc1cc(-c2ccc3cc(C(=O)O)ccc3c2)ccc1O | 0% |  |  |  |  |  |
| O=C(O)c1ccc2cc(-c3ccc(O)c([C@@H]4CCC[C@H]5CCCCC54)c3)ccc2c1 (stereo not given in full) | 0% | > 500 nM | 10% |  |  |  |
| CC1(c2cc(-c3ccc(/C=C/C(=O)O)cc3Cl)ccc2O)CCCCC1 |  |  |  |  |  | IC50 [7]: 6400 nM; Activity (KG-1 [8]): 0%; Activity (KG-1 [9]): 0%; inhibition at 5 µM (DU-145 [10]): 32%; IC50 (MDA-MB-231 [11]): > 5000 nM; IC50 (DU-145 [12]): 8000 nM; Activity [13]: 0%; IC50 [14]: 3900 nM; inhibition at 5 µM [15]: 63%; IC50 [16]: > 5000 nM; inhibition at 5 µM (MDA-MB-231 [17]): 9% |
| O=C(O)c1ccc2cc(-c3cc(O)cc(C45CC6CC(CC(C6)C4)C5)c3)ccc2c1 |  |  |  | 0% |  |  |
| COc1ccc(-c2ccc3cc(C(=O)O)ccc3c2)cc1C12CC3CC(CC(C3)C1)C2 | 95% |  |  |  | 3% |  |
| O=C(O)c1ccc2cc(-c3cc(O)c(O)c(C45CC6CC(CC(C6)C4)C5)c3)ccc2c1 |  |  |  | 0% |  |  |
| CC1(C)CC(c2cc(-c3ccc4cc(C(=O)O)ccc4c3)ccc2O)CC(C)(C)C1 | 60% | 500 nM | 50% | 10% | 26% | Activity (MDA-MB-231 [5]): 49% |
| O=C(O)c1ccc2cc(-c3ccc(O)c(C4C5CC6CC(C5)CC4C6)c3)ccc2c1 (stereo not given) | 0% | > 500 nM | 35% |  | 0% |  |

| SMILES | Activity [1] | IC50 [2] | inhibition at 72 h, 0.5 µM [3] | Activity (MDA-MB-231 [4]) | Activity [6] | other results |
| --- | --- | --- | --- | --- | --- | --- |
| CC(C)(C)c1cc(-c2ccc3cc(C(=O)O)ccc3c2)ccc1O |  | > 500 nM | 10% |  |  |  |
| COCCOCOc1ccc(-c2ccc3cc(C(=O)O)ccc3c2)cc1C12CC3CC(CC(C3)C1)C2 | 21% |  |  |  |  |  |
| CC1=C(/C=C/C(C)=C/C=C/C(C)=C/C(=O)O)C(C)(C)CCC1 [TRETINOIN] | 0% | > 500 nM | 10% | 0% | 0% | Activity (MDA-MB-231 [5]): 0% |
| CC1(C)CCC(C)(C)c2cc(-c3cc(-c4ccc(/C=C/C(=O)O)cc4)ccc3O)ccc21 | 0% |  |  |  |  |  |
| COc1cc(-c2ccc3cc(C(=O)O)ccc3c2)cc(C23CC4CC(CC(C4)C2)C3)c1O |  |  |  | 0% |  |  |
| COc1cc(-c2ccc3cc(C(=O)O)ccc3c2)ccc1C12CC3CC(CC(C3)C1)C2 | 0% |  |  |  |  |  |
| O=C(O)c1ccc2cc(-c3ccc(O)c(C45CC6CC(CC(C6)C4)C5)c3)ccc2c1 [O-DEMETHYLATED ADAPALENE] | 98% |  |  | 26% | 73% | Activity (MDA-MB-231 [5]): 46% |
| O=C(O)/C=C/c1ccc(-c2ccc(O)c(C34CC5CC(CC(C5)C3)C4)c2)cc1 [ADAROTENE] | 98% | 100 nM | 90% | 53% |  | Activity (MDA-MB-231 [5]): 58% |
| O=C(O)c1ccc2c(Cl)c(-c3ccc(O)c(C45CC6CC(CC(C6)C4)C5)c3)ccc2c1 | 94% | > 500 nM | 45% | 21% | 62% | Activity (MDA-MB-231 [5]): 41% |
| CCCCC[C@@H]1CC2(c3cc(-c4ccc(/C=C/C(=O)O)cc4)ccc3O)CCC1CC2 | 0% |  |  |  | 0% |  |
| O=C(O)/C=C/c1ccc(-c2ccc(O)c(C3C4CC5CC(C4)CC3C5)c2)cc1 (stereo not given) | 90% |  |  | 20% | 2% | Activity (MDA-MB-231 [5]): 47% |
| Cc1c(-c2ccc(O)c(-c3ccc4c(c3)C(C)(C)CCC4(C)C)c2)ccc2cc(C(=O)O)ccc12 | 0% | 600 nM | 60% |  | 0% |  |
| COc1cc(-c2ccc3cc(C(=O)O)ccc3c2)cc(C23CC4CC(CC(C4)C2)C3)c1 |  |  |  | 20% |  |  |
| CC1C2(c3cc(-c4ccc(/C=C/C(=O)O)cc4)ccc3O)CCC(C2)C1(C)C (stereo not given) | 2% | > 500 nM |  |  | 2% | growth inhibition (GI) ([3]; hmve, 72 h, 0.5 µM): 40% |
| O=C(O)c1ccc2cc(-c3ccc(O)c([C@H]4CCC5CCCC[C@H]5C4)c3)ccc2c1 (stereo not given in full) | 0% |  |  |  |  |  |
